# TbMetRS inhib: Trypanosoma brucei MetRS inhibition; actives 0.4% (n = 360,000); inhibition, % at 11.9 µM; AID 624268; purified T. brucei MetRS, ATP depletion, Kinase-Glo luminescence;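 active means inhibition above a per-plate cutoff of the control wells' mean inhibition plus 3 SD, cut at about 5.5% in these data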;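 further: 0% = DMSO wells median and 100% = median of wells with control inhibitor compound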
#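 System: purified T. brucei MetRS enzyme / Detection: Kinase-Glo luciferase luminescence reporting remaining unconsumed ATP / Medium: HEPES buffer with MgCl2, KCl, DTT, spermine, BSA, pyrophosphatase / Replication: singlicate, one well per compound / Evaluation: percent inhibition relative to median high and low control wells / Schedule: 2 h aminoacylation at 25 °C after 15 min preincubation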
# NPR2 activator: GC-B (human) receptor activation; P20594; HEK293-GC-B cells, CNP EC30, cGMP TR-FRET; 0% at EC30 CNP, 100% saturating CNP; activation, % at 10 µM; actives 0.11% (n = 370,000); AID 1920062;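 active means activation at 10 µM reaching about 35% in either raw or pattern-adjusted values, limit read from the data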
# MT1-MMP act inh: MT1-MMP (human) activation inhibition; HT1080 RFP-PRO-GFP cells, GFP/RFP ratio fluorescence, overnight; percent of plate control window, DMSO zero; GFP/RFP ratio change, % at 20 µM; actives 0.061% (n = 360,000); AID 651647;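 active means GFP/RFP ratio change of at least 30% with cell ATP level not reduced by more than half and red fluorescence within 50% of control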
#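 Compound: 20 µM single dose, 1% DMSO / System: HT1080 RFP-PRO-GFP cells / Controls: DMSO and RFP-L50D-GFP cell wells / Read-out basis: GFP/RFP fluorescence ratio / Schedule: overnight compound exposure at 37 °C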
# GC-A act: GC-A (human) enzyme activation | HEK293 GC-A cells, cGMP TR-FRET, EC30 ANP; 0% at EC30 ANP, 100% saturating ANP | P16066 | AID 1671463 | actives 0.14% (n = 370,000) | activation, % at 10 µM; in the data active means activation above about 40%
# Target sequence (P16066 whole entry, looked up): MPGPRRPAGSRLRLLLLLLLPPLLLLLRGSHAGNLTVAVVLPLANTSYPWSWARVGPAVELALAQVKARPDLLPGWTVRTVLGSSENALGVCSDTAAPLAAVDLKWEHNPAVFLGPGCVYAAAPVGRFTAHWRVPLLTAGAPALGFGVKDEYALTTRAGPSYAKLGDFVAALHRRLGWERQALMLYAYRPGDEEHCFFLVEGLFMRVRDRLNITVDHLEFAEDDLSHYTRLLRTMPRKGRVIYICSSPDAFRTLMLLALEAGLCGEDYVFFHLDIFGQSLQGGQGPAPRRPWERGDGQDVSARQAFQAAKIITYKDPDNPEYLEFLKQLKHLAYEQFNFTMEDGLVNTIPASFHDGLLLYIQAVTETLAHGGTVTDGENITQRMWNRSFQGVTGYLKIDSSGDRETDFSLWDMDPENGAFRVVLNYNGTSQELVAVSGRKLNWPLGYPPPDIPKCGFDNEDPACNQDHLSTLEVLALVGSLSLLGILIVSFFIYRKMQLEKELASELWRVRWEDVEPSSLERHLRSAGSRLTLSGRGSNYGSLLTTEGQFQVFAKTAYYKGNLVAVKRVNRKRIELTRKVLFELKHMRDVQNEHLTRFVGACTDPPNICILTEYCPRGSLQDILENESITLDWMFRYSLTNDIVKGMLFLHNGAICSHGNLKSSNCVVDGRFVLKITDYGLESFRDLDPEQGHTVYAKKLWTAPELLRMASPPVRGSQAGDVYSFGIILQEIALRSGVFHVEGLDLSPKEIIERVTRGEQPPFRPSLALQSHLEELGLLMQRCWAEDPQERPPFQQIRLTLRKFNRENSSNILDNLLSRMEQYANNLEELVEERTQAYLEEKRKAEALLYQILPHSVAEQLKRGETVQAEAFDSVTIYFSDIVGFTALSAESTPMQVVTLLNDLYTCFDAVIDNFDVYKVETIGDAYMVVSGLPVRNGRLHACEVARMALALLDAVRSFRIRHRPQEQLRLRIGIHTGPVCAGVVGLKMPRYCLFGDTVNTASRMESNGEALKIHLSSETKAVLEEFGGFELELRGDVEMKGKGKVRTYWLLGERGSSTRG
# A1 inh: inhibitors of the anti-apoptotic protein A1, read as caspase activation; MEF A1-2A-BIM cells, Caspase-Glo 3/7 luminescence, 3 h; percent of clofoctol response, vehicle zero; AID 2462; caspase activation, % (concentration not given with the values); actives 0.066% (n = 330,000);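 active means over half of replicate activation scores above 10%, or exactly half above 10 with the replicate mean above 10; inconclusive means replicate mean below 10 yet half the replicates above 10; inactive means over half of replicates below 10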
# SKN-1 inh: inhibitors of C. elegans SKN-1; C. elegans VP596 Pgst-4::GFP/RFP ratio, acrylamide-induced, 24 h; inhibition, % at 21.8 µM; actives 0.49% (n = 360,000); AID 624304;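 active means interference check ratio from 0.5 to 1.5 plus GFP to RFP signal ratio inhibition reaching or exceeding a fixed threshold, cut at about 30% in these data, passing the limit was not always enough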
# * hit, by the source's call; ? = inconclusive; · = no result shown. Hits are enriched below; roughly 1.1% of the tested compounds scored in any of these assays.
SMILES,TbMetRS inhib,NPR2 activator,MT1-MMP act inh,GC-A act,A1 inh,SKN-1 inh
O=C(NCc1ccc(Cl)cc1)C1CCN(c2nnc(N3CCCC3=O)s2)CC1,0,6,2,-1,0,37*
COc1ccc(NC(=O)c2cc(-c3cc(Cl)ccc3OC)n[nH]2)cc1OC,0,53*,0,45*,·,27
OC(c1ccccn1)c1c[nH]c2ccccc12 (stereo not drawn),0,-14,-1,-1,0,37*
CCCC(=O)OC12CCCN(C1)/C(=C/c1cccc(OC)c1)C2 (stereo not drawn),·,4,·,-2,·,·
Fc1ccc(C(Nc2ccccn2)c2c[nH]c3ccccc23)cc1 (stereo not drawn),0,-1,-4,2,0,3
O=C(Nc1ccc(Br)c(Cl)c1)c1ccco1,1,0,-1,-1,-5,86*
O=C(Nc1ccc2c(c1)Cc1ccccc1-2)c1ccco1,-1,-9,9,-4,-1,72*
Cc1cccn2c(=O)c(C=Nc3ccccc3)c(NCc3ccco3)nc12,0,·,-9,·,0,41*
CN(C(=O)C1Cc2c(-c3ccccc3Oc3ccccc3)ccnc2O1)c1ccccc1 (stereo not drawn),0,-17,-2,-20,·,35*
O=c1c(Cl)c(Cl)cnn1Cc1nnc(-c2ccc(Cl)cc2)o1,1,9,-9,49*,·,13
O=C(CCN1CCCCCC1)c1ccccc1,0,-1,7,71*,0,-12
Cc1cc2ccccc2n1CCNC(=O)Cc1ccccc1,0,3,43,5,0,42
CC(=O)c1ccc(NC(=O)C(C)N(C)CC(=O)Nc2cccc(F)c2)cc1 (stereo not drawn),-1,4,-5,-3,1,-1
CCCOC(=O)c1ccc(NC(=O)/C=C/c2cccs2)cc1,0,1,-6,-1,-1,47*
Cc1cccc(-c2cccc3c4c([nH]c23)[C@@H]2C[C@H](N(C)C(=O)OCc3ccccc3)[C@H]([C@H](C)O)CN2CC4)c1,·,5,·,0,·,·
COc1cccc(N2CCN(C(=O)COc3cc(=O)n(C)c4ccccc34)CC2)c1,·,2,·,-8,·,·
O=C(NCC1CC1)c1ccc2nc([C@@H]3O[C@H](CO)[C@H](O)[C@H](O)[C@H]3O)[nH]c2c1,0,-1,5,2,·,-6
Cc1ccc(CNC(=O)C2CCN(c3nnc(N4CCCC4=O)s3)CC2)cc1,0,2,5,0,2,6
Cn1cc(C2(c3c[nH]c4ccccc34)CCN(C(=O)OC(C)(C)C)CC2)c2ccccc21,·,1,·,-2,·,·
CC(C)(C)[C@H]1C=C(C(=O)NCc2ccccc2)O[C@@H](OCCCCO)C1,0,0,3,2,-1,8
Oc1c(N=Nc2ccccn2)ccc2ccccc12,-1,-10,77,-10,-7,46*
Fc1ccc(CSc2nsc(SCc3ccc(F)cc3)n2)cc1,-1,5,4,2,0,1
Cc1ccc(/C=C2/SC(=Nc3ccc(F)cc3)NC2=O)s1,3,8,-35,2,0,40*
O=C(Nc1nc2ccccc2[nH]1)c1cccc(S(=O)(=O)N2CCOCC2)c1,0,1,6,-2,-1,6
C=CCN=c1scc(-c2ccccc2)n1/N=C/c1ccccn1,0,-2,2,-2,-1,7
SMILES,TbMetRS inhib,NPR2 activator,MT1-MMP act inh,GC-A act,A1 inh,SKN-1 inh
CCN1C(=O)/C(=C/c2ccc(C)s2)NC1=S,0,38*,1,35,0,15
CCCN1C2CCCC1CC(NC(=O)c1ccc(F)cc1)C2 (stereo not drawn),1,3,0,2,0,56*
Clc1ccccc1/C=C/c1ccnc2ccccc12,2,10,-4,9,1,35*
Cc1nc2sc(C(=O)NCc3ccc4c(c3)OCO4)c(N)c2c(C)c1Cl,·,-3,·,5,·,·
CCc1nc(NCc2ccccc2)c(C#N)c2c1CCCC2,0,1,3,0,-1,8
O=C1CSc2ccc(C(=O)N3CCCC(C(=O)N4CCCN(Cc5ccccc5)CC4)C3)cc2N1 (stereo not drawn),·,-9,·,-4,·,·
N/C(=N\OC(=O)c1ccc(Cl)cc1Cl)c1ccccn1,-1,1,1,10,-6,52*
COC(=O)C(C)Oc1cc(OC(C)C(=O)OC)c2c(-c3ccccc3)cc(=O)oc2c1 (stereo not drawn),-1,-2,-3,0,5.3*,9
Cc1cccc(NC(=O)NCC(c2ccc(F)cc2)N2CCN(C)CC2)c1 (stereo not drawn),1,1,5,3,1,12
COc1ccc(Cl)cc1C(=O)Nc1ccccc1N1CCN(C)CC1,0,-6,-11,4,-1,4
CC(=O)c1ccc(NCC2COc3ccccc3O2)c([N+](=O)[O-])c1 (stereo not drawn),-2,6,10,6,0,4
Cn1c(=O)n(Cc2ccccc2)c(=O)c2c1nc(NCC1CCCO1)n2Cc1ccccc1 (stereo not drawn),0,57*,-21,49*,0,-11
CCOC(=O)[C@]12CCCCC/C=C\1N(Cc1ccc(OC)cc1)C(=O)[C@H]2CC(=O)N1CCSCC1,·,-8,·,-4,·,·
O=C(CC1C(=O)Nc2ccccc2N1CC(=O)N1CCCC1)Nc1ccc(Br)cc1 (stereo not drawn),19*,-4,3,-6,0,-9
CC(C)C[C@@H]1COc2cccc(F)c2S(=O)(=O)N1C,·,4,·,3,·,·
COc1cccc(CNC(=O)COC(=O)CNC(=O)c2ccc(-c3ccccc3)cc2)c1,-1,8,1,47*,·,0
O=C(CN1CCCCC1)Nc1nc(-c2ccccc2)cs1,0,1,0,8,1,20
C#Cc1ccc2c(c1)COc1c3ccccc3nn1-2,0,6,2,8,-7,48*
O=C(c1cccs1)c1ccc(-c2cccs2)s1,0,-8,-1,-1,-8,62*
Clc1ccc(-c2nc(CSc3ccccn3)cs2)cc1,0,-2,0,5,·,58*
O=C1CCC[C@H]2C[C@H](NCc3cccs3)CC[C@]23CCCN13,·,-3,·,2,·,·
O=C1NCCN/C1=C\C(=O)c1ccc(Cl)cc1,0,-2,5,41*,-2,-9

# Compound activity as filed in PubChem.
